In ChEMBL document CHEMBL1125327, “Conformationally restricted deltorphin analogues” (J Med Chem, 1992):
Positions of bridges follow the written chain, without caps; N, C: chain ends. Non-standard residues stand in square brackets, D forms with d. Residues, ends and D or L forms follow the SMILES beside them. Tic = O=C(O)[C@@H]1Cc2ccccc2CN1; Aic = NC1(C(=O)O)Cc2ccccc2C1; Nle = CCCC[C@H](N)C(=O)O

Key:
Mu-type opioid receptor [1] = biological target: T1, Mu-type opioid receptor (Rattus norvegicus, UniProt P33535); assay: Inhibition of [3H]- ]DAMGO binding to mu receptor from rat brain membrane
Method in brief: (§1)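 Displacement of 0.72 nM [3H]DAMGO from rat brain membranes; 2 h incubation at 0 °C. IC50 read from log dose–displacement curves; Ki calculated by Cheng–Prusoff equation using Kd 1.3 nM for [3H]DAMGO.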

[2] = biological target: T2, Delta-type opioid receptor (Mus musculus, UniProt P32300); assay: (§2) Inhibition of electrically evoked contractions in mouse vas deferens; type: functional
Mu-type opioid receptor [3] = biological target: Mu-type opioid receptor (Cavia porcellus, UniProt P97266); assay: Inhibition of electrically evoked contractions in Guinea pig ileum; type: functional, tissue-based
Method in brief: (§3)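 Isolated guinea pig ileum or mouse vas deferens, electrically stimulated; agonist IC50 taken as inhibition of evoked contractions from log dose–response curves. A [Leu5]enkephalin standard curve was run on each preparation and test IC50 values normalised to it. Antagonist Ke derived from IC50 ratio with and without a fixed antagonist concentration.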

[4] = biological target: T3, Delta-type opioid receptor (Rattus norvegicus, UniProt P33533); assay: Inhibition of [3H]- ]DSLET binding to delta receptor from rat brain membrane
Method in brief: (§4)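 Displacement of 0.78 nM [3H]DSLET from rat brain membrane preparations, incubated 2 h at 0 °C. IC50 from log dose–displacement curves, converted to Ki via Cheng–Prusoff with a [3H]DSLET Kd of 2.6 nM.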

Mu-type opioid receptor [5] = biological target: T1, Mu-type opioid receptor; assay: (§5) Inhibition of [3H]- ]DAMGO binding to Opioid receptor mu 1 from rat brain membrane; method in brief: as §1
[6] = biological target: T3, Delta-type opioid receptor; assay: Inhibition of [3H]- ]DSLET binding to Opioid receptor delta 1 from rat brain membrane; method in brief: as §4
[7] = biological target: T2, Delta-type opioid receptor; assay: as §2; type: functional; method in brief: as §3; remark: listed apart in the source
Mu-type opioid receptor [8] = biological target: T1, Mu-type opioid receptor; assay: as §5; method in brief: as §1; remark: listed apart in the source
[9] = biological target: T3, Delta-type opioid receptor; assay: Inhibition of [3H]- ]DSLET binding to opioid receptor delta from rat brain membrane; method in brief: as §4
Mu-type opioid receptor [10] = biological target: T1, Mu-type opioid receptor; assay: Inhibition of [3H]- ]DAMGO binding to opioid receptor mu from rat brain membrane

T2 sequence (P32300 whole entry): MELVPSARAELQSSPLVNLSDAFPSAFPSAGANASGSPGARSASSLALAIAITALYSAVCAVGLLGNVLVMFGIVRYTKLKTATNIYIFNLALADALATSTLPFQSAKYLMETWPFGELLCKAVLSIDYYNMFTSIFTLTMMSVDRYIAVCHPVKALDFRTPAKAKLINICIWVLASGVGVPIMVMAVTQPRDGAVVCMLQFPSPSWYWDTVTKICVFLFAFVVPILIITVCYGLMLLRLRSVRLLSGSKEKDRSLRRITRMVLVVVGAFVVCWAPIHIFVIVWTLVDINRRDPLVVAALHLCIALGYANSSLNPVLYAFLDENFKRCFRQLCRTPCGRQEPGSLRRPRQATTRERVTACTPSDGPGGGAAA
Chain of Mu-type opioid receptor (Cavia porcellus, UniProt P97266) (P97266 whole entry): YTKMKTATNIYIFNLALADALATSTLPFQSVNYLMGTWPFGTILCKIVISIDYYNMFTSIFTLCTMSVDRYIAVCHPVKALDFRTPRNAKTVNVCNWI
T3 sequence (P33533 whole entry): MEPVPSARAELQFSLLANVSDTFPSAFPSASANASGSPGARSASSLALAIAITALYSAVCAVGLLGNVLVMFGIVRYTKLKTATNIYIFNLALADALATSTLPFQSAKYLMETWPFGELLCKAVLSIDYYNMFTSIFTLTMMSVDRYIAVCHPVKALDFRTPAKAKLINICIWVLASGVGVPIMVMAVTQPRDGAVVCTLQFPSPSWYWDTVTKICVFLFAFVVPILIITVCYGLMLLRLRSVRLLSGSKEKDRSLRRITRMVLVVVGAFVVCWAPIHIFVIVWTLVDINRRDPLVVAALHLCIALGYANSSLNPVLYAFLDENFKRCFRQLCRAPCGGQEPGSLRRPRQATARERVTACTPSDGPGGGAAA
T1 sequence (P33535 whole entry): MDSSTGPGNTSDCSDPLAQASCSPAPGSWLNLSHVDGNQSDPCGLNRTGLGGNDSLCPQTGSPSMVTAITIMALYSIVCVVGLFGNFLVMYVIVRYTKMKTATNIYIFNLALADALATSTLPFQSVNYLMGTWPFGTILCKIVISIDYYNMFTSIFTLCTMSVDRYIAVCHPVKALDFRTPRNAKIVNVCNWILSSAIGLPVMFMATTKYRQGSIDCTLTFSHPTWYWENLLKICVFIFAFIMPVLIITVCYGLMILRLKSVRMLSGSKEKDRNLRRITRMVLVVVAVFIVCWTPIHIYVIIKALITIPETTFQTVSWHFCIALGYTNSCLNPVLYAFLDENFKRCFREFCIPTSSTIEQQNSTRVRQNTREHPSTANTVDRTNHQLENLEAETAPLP

| Structure (SMILES) | Ki (Mu-type opioid receptor [1]) [nM] | IC50 [2] [nM] | IC50 (Mu-type opioid receptor [3]) [nM] | Ki [4] [nM] | Ki (Mu-type opioid receptor [5]) [nM] | Ki [6] [nM] | IC50 [7] [nM] | Ki (Mu-type opioid receptor [8]) [nM] | Ki [9] [nM] | Ki (Mu-type opioid receptor [10]) [nM] |
| --- | --- | --- | --- | --- | --- | --- | --- | --- | --- | --- |
| CC(C)[C@@H]1NC(=O)[C@@H](NC(=O)[C@H](Cc2ccccc2)NC(=O)[C@@H](C)NC(=O)[C@@H](N)Cc2ccc(O)cc2)CC(=O)NCCC[C@@H](C(N)=O)NC(=O)[C@H](C(C)C)NC1=O | 338 | 90.5 | 251 | 562 | – | – | – | – | – | – |
| CC(C)[C@H](NC(=O)[C@@H]1CCC(=O)NCCCC[C@@H](NC(=O)[C@@H](N)Cc2ccc(O)cc2)C(=O)N[C@@H](Cc2ccccc2)C(=O)N1)C(=O)N[C@H](C(=O)NCC(N)=O)C(C)C | 17.5 | 0.467 | 102 | 3.66 | – | – | – | – | – | – |
| CC(C)[C@H](NC(=O)[C@H](CC(=O)O)NC(=O)[C@@H](Cc1ccccc1)NC(=O)[C@@H](C)NC(=O)[C@@H](N)Cc1ccc(O)cc1)C(=O)N[C@H](C(=O)NCC(N)=O)C(C)C | – | – | 11900 | – | 8650 | 67.2 | – | – | – | – |
| CC(C)[C@@H]1NC(=O)[C@H](CC(=O)O)NC(=O)[C@H](Cc2ccccc2)NC(=O)[C@H](NC(=O)[C@@H](N)Cc2ccc(O)cc2)CCCCNC(=O)CC[C@@H](C(N)=O)NC(=O)[C@H](C(C)C)NC1=O | 891 | 17.3 | 380 | 248 | – | – | – | – | – | – |
| CCCC[C@H](NC(=O)[C@H](CC(C)C)NC(=O)[C@H](Cc1cnc[nH]1)NC(=O)[C@H](Cc1ccccc1)NC(=O)[C@@H](CCCC)NC(=O)[C@@H](N)Cc1ccc(O)cc1)C(=O)N[C@@H](CC(=O)O)C(N)=O | 117 | – | 241 | 0.665 | – | – | 0.712 | – | – | – |
| CC(C)[C@@H]1NC(=O)[C@@H](NC(=O)[C@H](Cc2ccccc2)NC(=O)CNC(=O)[C@@H](N)Cc2ccc(O)cc2)CCC(=O)NCCCC[C@@H](C(N)=O)NC(=O)[C@H](C(C)C)NC1=O (H-YGFEVVK-NH2; lactam 4-7) | 955 | 919 | 3880 | 724 | – | – | – | – | – | – |
| CC(C)[C@H](NC(=O)[C@H](CC(=O)O)NC(=O)[C@H](Cc1ccccc1)NC(=O)[C@@H]1Cc2ccccc2CN1C(=O)[C@@H](N)Cc1ccc(O)cc1)C(=O)N[C@H](C(=O)NCC(N)=O)C(C)C (H-Y[Tic]FDVVG-NH2) | – | 22.8 | > 65000 | – | 9230 | 6.49 | – | – | – | – |
| CCCC[C@H](NC(=O)[C@H](CC(C)C)NC(=O)[C@H](Cc1ccccc1)NC(=O)[C@H](Cc1ccccc1)NC(=O)[C@@H]1Cc2ccccc2CN1C(=O)[C@@H](N)Cc1ccc(O)cc1)C(=O)N[C@@H](CC(=O)O)C(N)=O (H-Y[Tic]FFL[Nle]D-NH2) | – | > 10000 | > 10000 | – | 4150 | 8.27 | – | – | – | – |
| CC(C)[C@H](NC(=O)[C@H](CC(=O)O)NC(=O)C1(NC(=O)[C@@H](C)NC(=O)[C@@H](N)Cc2ccc(O)cc2)Cc2ccccc2C1)C(=O)N[C@H](C(=O)NCC(N)=O)C(C)C (H-Y[dA][Aic]DVVG-NH2) | – | 0.0803 | 290 | – | 207 | 4.96 | – | – | – | – |
| CC(C)[C@H](NC(=O)[C@H](CC(=O)O)NC(=O)[C@@H]1Cc2ccccc2CN1C(=O)[C@@H](C)NC(=O)[C@@H](N)Cc1ccc(O)cc1)C(=O)N[C@H](C(=O)NCC(N)=O)C(C)C (H-Y[dA][Tic]DVVG-NH2) | – | 481 | 14500 | – | 15200 | – | – | 4960 | – | – |
| CC(C)[C@H](NC(=O)[C@H](CC(=O)O)NC(=O)C1(NC(=O)[C@@H](C)NC(=O)[C@@H](N)Cc2ccc(O)cc2)CCc2ccccc2C1)C(=O)N[C@H](C(=O)NCC(N)=O)C(C)C (stereo in doubt; 2) | – | 0.115 | 1820 | – | 671 | 5.36 | – | – | – | – |
| CC(C)[C@H](NC(=O)[C@H](CC(=O)O)NC(=O)C1(NC(=O)[C@@H](C)NC(=O)[C@@H](N)Cc2ccc(O)cc2)CCc2ccccc2C1)C(=O)N[C@H](C(=O)NCC(N)=O)C(C)C (stereo in doubt; 3) | – | 0.163 | 1380 | – | – | – | – | – | 6.52 | 1410 |
| CSCC[C@H](NC(=O)[C@H](CC(C)C)NC(=O)[C@H](Cc1cnc[nH]1)NC(=O)[C@H](Cc1ccccc1)NC(=O)[C@@H](CCSC)NC(=O)[C@@H](N)Cc1ccc(O)cc1)C(=O)N[C@@H](CC(=O)O)C(N)=O (stereo in doubt; 7) [DELTORPHIN A] | 143 | 98.3 | 4420 | 290 | – | – | – | – | – | – |
| CSCC[C@H](NC(=O)[C@H](CC(C)C)NC(=O)[C@H](Cc1cnc[nH]1)NC(=O)[C@H](Cc1ccccc1)NC(=O)[C@@H](CCSC)NC(=O)[C@@H](N)Cc1ccc(O)cc1)C(=O)N[C@@H](CC(=O)O)C(N)=O (stereo in doubt; 12) [DELTORPHIN A] | 415 | 0.695 | 281 | 2.13 | – | – | – | – | – | – |
| CC(C)[C@H](NC(=O)[C@H](CC(=O)O)NC(=O)[C@H](Cc1ccccc1)NC(=O)[C@@H](C)NC(=O)[C@@H](N)Cc1ccc(O)cc1)C(=O)N[C@H](C(=O)NCC(N)=O)C(C)C [DELTORPHIN C] | – | – | 854 | – | – | – | – | – | 1.44 | 262 |
